Measurements as given in ChEMBL document CHEMBL1136866, “Synthesis, antiplatelet and in silico evaluations of novel N-substituted-phenylamino-5-methyl-1H-1,2,3-triazole-4-carbohydrazides” (Bioorg Med Chem, 2009).
Values after ≈ are worked out from the molar mass of the structure shown. Active and inactive are the calls of the source. The calls are words filed in the database; no cut-off is given here.

Legend:
Format in all cases: functional
[1] = Antiplatelet activity in human citreated platelet rich plasma assessed as inhibition of adrenaline-induced platelet aggregation preincubated before adrenaline challenge
Method in brief: (§1)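 Human PRP prepared by whole-blood centrifugation (120g, 5 min, room temperature) and adjusted to 3.0 × 10^5 platelets/μL using homologous platelet-poor plasma (1500g, 5 min). Compound at 1–500 μg ml−1, or DMSO (final 1%), preincubated with PRP 2 min at 37 °C before agonist (ADP, adrenaline or arachidonic acid). IC50 in μg ml−1 from aggregation inhibition, assayed within 3 h of sampling.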

[2] = Antiplatelet activity in human citreated platelet rich plasma assessed as inhibition of arachidonic acid-induced platelet aggregation at 100 ug/ml preincubated before arachidonic acid challenge
Method in brief: (§2)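 Human PRP from whole blood spun 120g, 5 min, room temperature; platelet count set to 3.0 × 10^5/μL with homologous platelet-poor plasma (1500g, 5 min). PRP preincubated 2 min at 37 °C with compound at 100 μg ml−1 or DMSO solvent (final 1%), then agonist added (ADP, adrenaline or arachidonic acid). Read-out: % inhibition of aggregation, measured within 3 h of blood sampling.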

Platelet = assay: Antiplatelet activity in human citreated platelet rich plasma assessed as inhibition of adrenaline-induced platelet aggregation at 100 ug/ml preincubated before adrenaline challenge; method in brief: as §2
[3] = Antiplatelet activity in human citreated platelet rich plasma assessed as inhibition of arachidonic acid-induced platelet aggregation preincubated before arachidonic acid challenge; method in brief: as §1
[4] = Antiplatelet activity in human citreated platelet rich plasma assessed as inhibition of adenosine diphosphate-induced platelet aggregation preincubated before adenosine diphosphate challenge; method in brief: as §1
[5] = Antiplatelet activity in human citreated platelet rich plasma assessed as inhibition of adenosine diphosphate-induced platelet aggregation at 100 ug/ml preincubated before adenosine diphosphate challenge; method in brief: as §2

| SMILES | IC50 [1] [µg/mL] | inhibition at 100 µg/mL [2] [%] | inhibition (Platelet) | IC50 [3] [µg/mL] | IC50 [4] [µg/mL] | inhibition at 100 µg/mL [5] [%] |
| --- | --- | --- | --- | --- | --- | --- |
| Cc1c(C(=O)N/N=C/c2ccccc2)nnn1Nc1ccc(Cl)cc1 | 28.9 (≈ 81.5 µM) | ≥ 50 | Active | 32.2 (≈ 90.8 µM) | 180 (≈ 508 µM) | – |
| Cc1c(C(=O)N/N=C/c2ccccc2)nnn1Nc1ccccc1 | 9.6 (≈ 30 µM) | – | Active | 230 (≈ 718 µM) | 19 (≈ 59.4 µM) | > 50 |
| CC(=O)Oc1ccccc1C(=O)O [ASPIRIN] | 11.7 (≈ 64.9 µM) | – | – | 32.5 (≈ 180 µM) | 21.5 (≈ 119 µM) | – |
| Cc1c(C(=O)N/N=C/c2ccncc2)nnn1Nc1ccccc1 | 161 (≈ 501 µM) | ≥ 50 | – | 8.8 (≈ 27.4 µM) | 278 (≈ 864 µM) | – |
| Cc1c(C(=O)N/N=C/c2ccco2)nnn1Nc1ccccc1 | 20.1 (≈ 64.8 µM) | – | Active | 112 (≈ 359 µM) | 338 (≈ 1090 µM) | – |
| Cc1c(C(=O)N/N=C/c2ccc([N+](=O)[O-])o2)nnn1Nc1ccccc1 | 8.9 (≈ 25 µM) | – | Active | 169 (≈ 476 µM) | 11.6 (≈ 32.6 µM) | > 50 |
| Cc1c(C(=O)N/N=C/c2ccc(Br)s2)nnn1Nc1ccc(Cl)cc1 | 144 (≈ 328 µM) | ≥ 50 | – | 9.1 (≈ 20.7 µM) | 332 (≈ 756 µM) | – |
| Cc1c(C(=O)N/N=C/c2ccc(Br)s2)nnn1Nc1ccccc1 | 13.4 (≈ 33.1 µM) | ≥ 50 | Active | 9.1 (≈ 22.5 µM) | 317 (≈ 782 µM) | – |
| Cc1c(C(=O)N/N=C/c2ccco2)nnn1Nc1ccc(Cl)cc1 | 7.8 (≈ 22.6 µM) | ≥ 50 | Active | 8.9 (≈ 25.8 µM) | 261 (≈ 757 µM) | – |
| Cc1c(C(=O)N/N=C/c2ccncc2)nnn1Nc1ccc(Cl)cc1 | 145 (≈ 406 µM) | ≥ 50 | – | 33.1 (≈ 93 µM) | 169 (≈ 474 µM) | – |
| Cc1c(C(=O)N/N=C/c2ccc([N+](=O)[O-])o2)nnn1Nc1ccc(Cl)cc1 | 147 (≈ 377 µM) | ≥ 50 | – | 35.5 (≈ 91.1 µM) | 136 (≈ 350 µM) | – |
